Several values for one entry are separate records, joined by “and”; a condition that tells them apart may be missing. Equal entries are not always repeated. Activity calls are given as the source filed them.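 The calls were made as follows: active = compounds specific to the target that block phage lysis by more than 30% when retested across doses; inactive = the rest, not confirmed on retesting.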
test system: E. coli EV36 T7 phage lysis inhibition, OD600; test: capsule biogenesis inhibitors via T7 lysis, dose response, EV36 K1 hybrid, OD600, round 7 (AID 624056); conditions: not given
In short: (§1)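 Test system: Escherichia coli strain EV36, a K1 capsule/K-12 hybrid | Amount: 1:100 dilution of overnight culture | Buffer or medium: LB broth | Reagent: T7 bacteriophage | Dosing: Two-fold dilution series, 1% DMSO | Schedule: 1.5 h compound at 37 °C, 3 h after phage | Signal: OD600 absorbance | Measure: Phage-driven lysis of unencapsulated bacteria from OD600 change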

Compound | IC50
O=C(O)c1sc(-c2ccc(OCCCC(F)(F)F)cc2)cc1NC(=O)c1c(F)cc(F)cc1F | < 0.65 µM
O=C(Nc1cc(-c2ccc(OC(F)(F)F)cc2)sc1C(=O)O)c1ccc(Br)o1 | 1.17 µM
CCCCOc1ccc(-c2cc(NC(=O)c3cc(Br)c(Br)o3)c(C(=O)O)s2)cc1 | 0.96 µM
O=C(O)c1sc(-c2ccc(OCC(F)(F)F)cc2)cc1NC(=O)c1c(F)cc(F)cc1F | 1.88 µM
CCCc1ccc(-c2cc(NC(=O)c3cc(Br)c(Br)o3)c(C(=O)O)s2)cc1 | 2.35 µM
O=C(O)c1sc(-c2ccc(OC(F)(F)F)cc2)cc1NC(=O)c1c(F)cccc1F | 1.36 µM
CCOc1ccc(-c2cc(NC(=O)c3c(F)cc(F)cc3F)c(C(=O)O)s2)cc1 | 1.83 µM
O=C(Nc1ccncc1)c1ccc2ncsc2c1 | 0.66 µM
CCOc1ccc(-c2cc(NC(=O)c3c(F)cccc3C(F)(F)F)c(C(=O)O)s2)cc1 | 2.65 µM
CCCc1ccc(-c2cc(NC(=O)c3c(F)cc(F)cc3F)c(C(=O)O)s2)cc1 | 1.52 µM

The remaining lines, values ahead:

IC50 | Compound
0.05 µM | O=C(O)c1sc(-c2ccc(OCCC(F)(F)F)cc2)cc1NC(=O)c1c(F)cccc1F
0.32 µM | CCCCOc1ccc(-c2cc(NC(=O)c3ccc(Br)o3)c(C(=O)O)s2)cc1
0.34 µM | CCCc1ccc(-c2cc(NC(=O)c3ccc(Br)o3)c(C(=O)O)s2)cc1
0.29 µM | CCCCOc1ccc(-c2cc(NC(=O)c3c(F)cccc3F)c(C(=O)O)s2)cc1
0.31 µM | [N-]=[N+]=NCCOc1ccc(-c2cc(NC(=O)c3c(F)cccc3F)c(C(=O)O)s2)cc1
0.56 µM | CCCc1ccc(-c2cc(NC(=O)c3c(F)cccc3F)c(C(=O)O)s2)cc1
0.44 µM | O=C(O)c1sc(-c2ccc(OCCC(F)(F)F)cc2)cc1NC(=O)c1c(F)cc(F)cc1F
0.32 µM | O=C(Nc1cc(-c2ccc(OCCC(F)(F)F)cc2)sc1C(=O)O)c1ccc(Br)o1
0.33 µM | CCCCOc1ccc(-c2cc(NC(=O)c3c(F)cc(F)cc3F)c(C(=O)O)s2)cc1
0.41 µM | CCOc1ccc(-c2cc(NC(=O)c3c(F)cccc3F)c(C(=O)O)s2)cc1
0.09 µM | O=C(O)c1sc(-c2ccc(OCCCC(F)(F)F)cc2)cc1NC(=O)c1c(F)cccc1F
0.33 µM | O=C(Nc1cc(-c2ccc(OCC(F)(F)F)cc2)sc1C(=O)O)c1ccc(Br)o1
0.53 µM | CCCOc1ccc(-c2cc(NC(=O)c3c(F)cc(F)cc3F)c(C(=O)O)s2)cc1
0.48 µM | O=C(Nc1cc(-c2ccc(OCCCC(F)(F)F)cc2)sc1C(=O)O)c1ccc(Br)o1
0.35 µM | O=C(O)c1sc(-c2ccc(OCC(F)(F)F)cc2)cc1NC(=O)c1c(F)cccc1F

test system: not listed separately; test: as above; conditions: E. coli EV36 T7 phage lysis inhibition, OD600; at 5 µM (top of the series)
In short: as §1

Compound | phage lysis inhibition
CC(C)(C)c1ccc(-c2cc(NC(=O)c3ccc(Br)s3)c(C(=O)O)s2)cc1 | -11.6% (inactive)
O=C(NCCc1ccncc1)c1ccc2ncsc2c1 | 124% (inactive)
O=C(Nc1cc(-c2ccc(OC(F)(F)F)cc2)sc1C(=O)O)c1cc2ccccc2o1 | 2.17% (inactive)
O=C(Nc1cc(-c2ccc(OC(F)(F)F)cc2)sc1C(=O)O)c1cccc(F)c1 | 75.5% (inactive)
O=C(NCc1ccncc1)c1ccc2ncsc2c1 | 123% (inactive)
O=C(Nc1ccncc1)c1ccc2ncsc2c1 | 126% (inactive)
O=C(Nc1cc(-c2ccc(OCCCC(F)(F)F)cc2)sc1C(=O)O)c1cc(Br)c(Br)o1 | -21.6% (inactive) and -21.4% (inactive)
O=C(NC1CCNCC1)c1ccc2ncsc2c1 | 121% (inactive)
